Data as given in ChEMBL document CHEMBL4513216, “Probing the Open Global Health Chemical Diversity Library for Multistage-Active Starting Points for Next-Generation Antimalarials” (ACS Infect Dis, 2020).

test: Toxicity liver stage against HepG2, at 10uM; assay type: cell-based; set-up: test concentration 10 uM, cell line HepG2-A16-CD81EGFP; details: human, HepG2-A16-CD81EGFP cells; read-out: INHIBITION
How it was run: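 Uninfected HepG2-A16-CD81EGFP cells, 3 × 10^3 per well, 1536-well, plated on prespotted compound at 10 μM final, parasite-free screening media added to match infected plates; puromycin 10 μM positive, DMSO 0.5% negative; run in parallel with 48 h PbLuc assay at 37 °C, 5% CO2; viability by CellTiter-Glo luminescence, normalized to controls.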

Going from `c1coc(CN2CCc3onc(Cn4cccc4)c3C2)c1` to `Cc1cccc(CN2CCCn3c(nnc3Cn3cccn3)C2)n1`, the cytotoxicity at 10 µM falls from 8.43% to -0.124%.

Going from `Cc1nc(N2CCN(C(=O)c3ccncc3)CC2)c2c(n1)c(C)nn2C` to `Cc1cc(C(N)=O)ccc1NC(=O)N1CCN(c2cccs2)CC1`, the cytotoxicity at 10 µM falls from 10.3% to 10.1%.

First: CC(OCC1CC1)C(=O)NCc1ccc(Cn2ccnc2)cc1 (stereo unspecified)
Second: COc1ccccc1CC(=O)N1CCC(NCc2cccnc2)CC1
The cytotoxicity at 10 µM of the first is higher: 15.6% for the first, -5.7% for the second.

Going from `CN(CCOc1ccccc1F)S(=O)(=O)CC1CCOCC1` to `Cc1ccn(CC(=O)NCCCOc2ccccc2F)c(=O)c1`, the cytotoxicity at 10 µM falls from 6.47% to -5.79%.

First: COCc1nc(C(=O)NS(=O)(=O)c2cc(Br)ccc2C)cs1
Second: Cc1cccc(C2CCCN2C(=O)CCS(C)(=O)=O)c1C (stereo unspecified)
The cytotoxicity at 10 µM of the first is lower: -1.66% for the first, -0.272% for the second.

Compared with `CC(O)CN1CCN(C(=O)c2cc3ccccc3c(=O)[nH]2)CC1` (stereo unspecified), `CN(CC(=O)N1CCC(N(C)c2ccccc2)CC1)c1cnccn1` is lower in cytotoxicity at 10 µM: -2.64% for the first, -6.6% for the second.

Going from `Cc1noc(C)c1CN(C)C(=O)NC1CCCN(S(C)(=O)=O)C1` (stereo unspecified) to `CCCC(C(=O)NC1CCN(S(C)(=O)=O)CC1)c1ccccc1` (stereo unspecified), the cytotoxicity at 10 µM rises from -13.9% to -1.38%.

Compared with `O=C(NCCN1CCCCCC1=O)NCc1ccc(Cl)s1`, `O=C(Cc1ccccc1Cl)Nc1ccn(CCN2CCOCC2)n1` is lower in cytotoxicity at 10 µM: -1.08% for the first, -5.44% for the second.

Compared with `O=C(NCCc1cc(N2CCOCC2)nc(NC2CC2)n1)C1CC1`, `CCn1cc(NC(=O)NCC2(N3CCOCC3)CCSC2)cn1` (stereo unspecified) is lower in cytotoxicity at 10 µM: -0.995% for the first, -17.1% for the second.

Compared with `O=C(CCOc1ccccc1)N1CCCC(c2ncc[nH]2)C1` (stereo unspecified), `Cn1nccc1CCC(=O)NC1CCCN(c2ccccn2)C1` (stereo unspecified) is higher in cytotoxicity at 10 µM: -2.68% for the first, 4.18% for the second.

Going from `O=C(NC1CCCC1)c1cc2c(s1)CCN2C(=O)c1ccccc1` to `O=C(CCn1ccc2ccccc21)N1CCC(Nc2cccnn2)CC1`, the cytotoxicity at 10 µM falls from 6.55% to 3.79%.

Compared with `O=C(c1ccc(F)cc1)N1CCOC(c2nc(-c3ncccn3)no2)C1` (stereo unspecified), `O=C(CN1CCOC(Cn2cccn2)C1)NCc1cccs1` (stereo unspecified) is higher in cytotoxicity at 10 µM: -12.4% for the first, -6.88% for the second.

Compared with `CCOCCN1CCC(c2cnccn2)CC1`, `Cn1ccnc1CN1CCN2C[C@H](OCc3cccnc3)C[C@H]2C1` is lower in cytotoxicity at 10 µM: 5.8% for the first, -1.29% for the second.

Going from `C[C@@H]1CN(Cc2nc(Cc3ccccc3F)no2)C[C@H](C)O1` to `CNC(=O)c1cc2ccccc2n1C`, the cytotoxicity at 10 µM rises from 6.74% to 6.84%.

Compared with `O=C(c1nc(=O)[nH][nH]1)N1CCCN(CC2CCCCC2)CC1`, `Cc1nc(N2CCCC2)nc2c1CCN(C(=O)C1CCC1)CC2` is higher in cytotoxicity at 10 µM: -12.9% for the first, 3.39% for the second.

Compared with `CCOC1COC2(CCN(S(=O)(=O)c3cccc(F)c3)CC2)C1` (stereo unspecified), `CCCS(=O)(=O)N1CCC2(CCCN(Cc3cccc(F)c3F)C2=O)C1` (stereo unspecified) is higher in cytotoxicity at 10 µM: 5.15% for the first, 10.3% for the second.

Going from `NC(=O)CC1CCN(Cc2ccccc2OCC(F)(F)F)CC1` to `Cc1ncsc1C(=O)NCc1ccnc(OCC(F)(F)F)c1`, the cytotoxicity at 10 µM falls from -0.535% to -1.37%.

First: O=C(Cc1cccnc1)NC1COc2ccccc2C1=O (stereo unspecified)
Second: Cc1cnccc1Cn1ccnc1C1CCOC1 (stereo unspecified)
The cytotoxicity at 10 µM of the first is lower: -3.77% for the first, -2.53% for the second.

Going from `COCC(=O)N1CCC[C@]2(C(=O)N(C)C)CN(c3ccccn3)C[C@@H]2C1` to `CN(C)C(=O)C1(CCCc2ccccn2)CCN1Cc1nccn1C` (stereo unspecified), the cytotoxicity at 10 µM rises from -10.1% to 8.08%.

Going from `N#Cc1cc2c(=O)n(CC(O)C(F)(F)F)ccc2[nH]c1=O` (stereo unspecified) to `COC(=O)c1sc2nc3c(c(C(F)(F)F)c2c1N)CN(C(C)=O)CC3`, the cytotoxicity at 10 µM falls from -1.99% to -8.18%.

Compared with `COc1cc(OC)cc(N2CCC(NCc3occc3C)C2=O)c1` (stereo unspecified), `COc1cc2c(cc1OC)S(=O)(=O)N(Cc1cnn(C)c1)C2=O` is higher in cytotoxicity at 10 µM: 0.995% for the first, 12.6% for the second.

First: COCCN(C)C[C@@H]1CN(C(=O)c2ccoc2)C[C@@H]1CO
Second: CCN(C)C[C@@H]1CN(C(=O)NC2CCCCC2)C[C@@H]1CO
The cytotoxicity at 10 µM of the first is lower: -18.4% for the first, -1.53% for the second.

Compared with `CC(OCC(F)(F)F)C(=O)N1CCN(S(C)(=O)=O)CC1` (stereo unspecified), `CC(NC(=O)N1CCC2(C1)OCCO2)c1ccc(F)cc1Cl` (stereo unspecified) is lower in cytotoxicity at 10 µM: -1.33% for the first, -5.16% for the second.

Going from `NC(=O)C1=NN2C(=NS(=O)(=O)c3ccccc32)N1` to `COc1ccccc1N1CCC(CNS(=O)(=O)c2cccc(C#N)c2)C1` (stereo unspecified), the cytotoxicity at 10 µM falls from 7.58% to -4.13%.

First: O=C(C1CCCO1)N1CCC(O)(Cn2ccc3ccncc32)CC1 (stereo unspecified)
Second: CC(C)NC(=O)C1CN(C(=O)Nc2cccc(F)c2)CC12CCOCC2 (stereo unspecified)
The cytotoxicity at 10 µM of the first is higher: -29.9% for the first, -85.8% for the second.

First: COc1ccc(CN2CCOC[C@H](OCC(=O)N(C)C)C2)cc1
Second: CC(C)c1cc(NC(=O)CN2CCc3cncnc3C2)on1
The cytotoxicity at 10 µM of the first is higher: 0.552% for the first, -8.83% for the second.

Compared with `Cc1cccc(CN2CCC23CCCNC3)n1` (stereo unspecified), `Cc1nn(C)cc1CNC(=O)c1cn(CCC2CCCCN2)nn1` (stereo unspecified) is lower in cytotoxicity at 10 µM: 2.55% for the first, -6.15% for the second.

First: CN(c1c(F)cccc1F)S(=O)(=O)c1cc2c(c(C(=O)O)c1)OCCO2
Second: Cc1cc2c(cc1C)OC(C(=O)NCCNC(=O)C1CCCC1)C2 (stereo unspecified)
The cytotoxicity at 10 µM of the first is lower: -7.57% for the first, 7.71% for the second.
